ChEMBL document CHEMBL1125243, “Design of potent oxytocin antagonists featuring D-tryptophan at position 2” (J Med Chem, 1991)
Numbered stars: 1 amine (or outer) side, 2 acyl side, 3 side chain; on linkers, the order of the positions; unused ones are H or OH. Bridge positions count the residues as written; N and C are the ends. Square brackets hold non-standard residues; d marks the D form. Peptide text beside a SMILES is read from it. X1 = O=C(CC1(S[*:2])CCCCC1)[*:1]

Species on record: Rattus norvegicus
Assay: Effective dose (antagonist) that reduces the response to an agonist (oxytocin) by one-half.
Assay type: functional
Conditions: not given
Procedure, shortened: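 Isolated estrous rat uterus in Van Dyke-Hastings solution with 0.5 mM Mg²⁺; OT-evoked isometric contractions quantified as integrated peak area. Effective dose taken as molar antagonist concentration halving the agonist response; at least four separate assays.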

Structure (SMILES) | ED50 [nM]
CC[C@H](C)[C@@H]1NC(=O)[C@@H](Cc2c[nH]c3ccccc23)NC(=O)CC2(CCCCC2)SSC[C@@H](C(=O)N2CCC[C@H]2C(=O)N[C@@H](CCCN=C(N)N)C(=O)NCC(N)=O)NC(=O)[C@H](CC(N)=O)NC(=O)[C@H]([C@@H](C)O)NC1=O [listing 1 of 2 here] | 46.8
CC[C@H](C)[C@@H]1NC(=O)[C@@H](Cc2c[nH]c3ccccc23)NC(=O)CC2(CCCCC2)SSC[C@@H](C(=O)N2CCC[C@H]2C(=O)N[C@@H](CCCN=C(N)N)C(=O)NCC(N)=O)NC(=O)[C@H](CC(N)=O)NC(=O)[C@H](C(C)C)NC1=O [listing 1 of 2 here] | 26.9
CC[C@H](C)[C@@H]1NC(=O)[C@H](Cc2ccccc2)NC(=O)[C@@H](Cc2c[nH]c3ccccc23)NC(=O)CC2(CCCCC2)SSC[C@@H](C(=O)N2CC=C[C@H]2C(=O)N[C@@H](CCCN=C(N)N)C(=O)NCC(N)=O)NC(=O)[C@H](CC(N)=O)NC1=O [listing 1 of 2 here] | 38.6
CC[C@H](C)[C@@H]1NC(=O)[C@H]([C@@H](C)CC)NC(=O)[C@@H](Cc2c[nH]c3ccccc23)NC(=O)CC2(CCCCC2)SSC[C@@H](C(=O)N2CCC[C@H]2C(=O)N[C@@H](CCCN=C(N)N)C(=O)NCC(N)=O)NC(=O)[C@H](CC(N)=O)NC1=O [listing 1 of 2 here] | 35.3
CC[C@H](C)[C@@H]1NC(=O)[C@H](Cc2ccc(Cl)cc2)NC(=O)[C@@H](Cc2c[nH]c3ccccc23)NC(=O)CC2(CCCCC2)SSC[C@@H](C(=O)N2CCC[C@H]2C(=O)N[C@@H](CCCN=C(N)N)C(=O)NCC(N)=O)NC(=O)[C@H](CC(N)=O)NC1=O [listing 1 of 2 here] | 40.2
NC(=O)CC[C@@H]1NC(=O)[C@H](Cc2ccccc2)NC(=O)[C@@H](Cc2c[nH]c3ccccc23)NC(=O)CC2(CCCCC2)SSC[C@@H](C(=O)N2CCC[C@H]2C(=O)N[C@@H](CCCN=C(N)N)C(=O)NCC(N)=O)NC(=O)[C@H](CC(N)=O)NC1=O [listing 1 of 2 here] | 27
CCNC(=O)CNC(=O)[C@H](CCCN=C(N)N)NC(=O)[C@@H]1CCCN1C(=O)[C@@H]1CSSC2(CCCCC2)CC(=O)N[C@H](Cc2c[nH]c3ccccc23)C(=O)N[C@@H](Cc2ccccc2)C(=O)N[C@@H](CCC(N)=O)C(=O)N[C@@H](CC(N)=O)C(=O)N1 [listing 1 of 2 here] | 32.9
CC[C@H](C)[C@@H]1NC(=O)[C@H](Cc2ccccc2)NC(=O)[C@@H](Cc2c[nH]c3ccccc23)NC(=O)CC2(CCCCC2)SSC[C@@H](C(=O)N2CCC[C@H]2C(=O)N[C@@H](CCCN=C(N)N)C(=O)NCC(N)=O)NC(=O)[C@H](CC(N)=O)NC1=O [listing 1 of 2 here] | 30.9
CC[C@H](C)[C@@H]1NC(=O)[C@H](Cc2ccccc2)NC(=O)[C@@H](Cc2ccccc2)NC(=O)CC2(CCCCC2)SSC[C@@H](C(=O)N2CCC[C@H]2C(=O)N[C@@H](CCCN=C(N)N)C(=O)NCC(N)=O)NC(=O)[C@H](CC(N)=O)NC1=O ([dF]FINCPRG-NH2; linker N-5 via X1) [listing 1 of 2 here] | 46.6

Species on record: Rattus norvegicus
Assay: Antidiuretic potency was evaluated and expressed as effective dose.
Assay type: functional, Urine
Conditions: not given
Procedure, shortened: (§1)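 Antagonism tested in vivo in water-loaded rats under ethanol anesthesia, with ADH as the agonist standard. The effective dose is the antagonist amount that halves the response to agonist. An in vivo pA₂ was estimated by dividing the effective dose by an assumed volume of distribution of 67 mL/kg. Values reported as mean ± SE.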

Structure (SMILES) | ED50
CC[C@H](C)[C@@H]1NC(=O)[C@H](Cc2ccccc2)NC(=O)[C@@H](Cc2c[nH]c3ccccc23)NC(=O)CC2(CCCCC2)SSC[C@@H](C(=O)N2CCC[C@H]2C(=O)N[C@@H](CCCN=C(N)N)C(=O)NCC(N)=O)NC(=O)[C@H](CC(N)=O)NC1=O [listing 1 of 2 here] | 8.3 nM
CC[C@H](C)[C@@H]1NC(=O)[C@H](Cc2ccccc2)NC(=O)[C@@H](Cc2ccccc2)NC(=O)CC2(CCCCC2)SSC[C@@H](C(=O)N2CCC[C@H]2C(=O)N[C@@H](CCCN=C(N)N)C(=O)NCC(N)=O)NC(=O)[C@H](CC(N)=O)NC1=O ([dF]FINCPRG-NH2; linker N-5 via X1) [listing 1 of 2 here] | 0.87 M
CC[C@H](C)[C@@H]1NC(=O)[C@@H](Cc2c[nH]c3ccccc23)NC(=O)CC2(CCCCC2)SSC[C@@H](C(=O)N2CCC[C@H]2C(=O)N[C@@H](CCCN=C(N)N)C(=O)NCC(N)=O)NC(=O)[C@H](CC(N)=O)NC(=O)[C@H](CCC(N)=O)NC1=O ([dW]IQNCPRG-NH2; linker N-5 via X1) [listing 1 of 2 here] | < 1680 nM

Species on record: Rattus norvegicus
Assay: Antidiuretic action in water-loaded rats under ethanol anesthesia.
Assay type: functional, organism-based
Conditions: Urine, read-out: pA2 (converted)
Procedure, shortened: as §1

Structure (SMILES) | Kb [nM]
CC[C@H](C)[C@@H]1NC(=O)[C@H](Cc2ccccc2)NC(=O)[C@@H](Cc2c[nH]c3ccccc23)NC(=O)CC2(CCCCC2)SSC[C@@H](C(=O)N2CCC[C@H]2C(=O)N[C@@H](CCCN=C(N)N)C(=O)NCC(N)=O)NC(=O)[C@H](CC(N)=O)NC1=O [listing 2 of 2 here] | 7.94
CC[C@H](C)[C@@H]1NC(=O)[C@H](Cc2ccccc2)NC(=O)[C@@H](Cc2ccccc2)NC(=O)CC2(CCCCC2)SSC[C@@H](C(=O)N2CCC[C@H]2C(=O)N[C@@H](CCCN=C(N)N)C(=O)NCC(N)=O)NC(=O)[C@H](CC(N)=O)NC1=O ([dF]FINCPRG-NH2; linker N-5 via X1) [listing 2 of 2 here] | 8.13
CC[C@H](C)[C@@H]1NC(=O)[C@@H](Cc2c[nH]c3ccccc23)NC(=O)CC2(CCCCC2)SSC[C@@H](C(=O)N2CCC[C@H]2C(=O)N[C@@H](CCCN=C(N)N)C(=O)NCC(N)=O)NC(=O)[C@H](CC(N)=O)NC(=O)[C@H](CCC(N)=O)NC1=O ([dW]IQNCPRG-NH2; linker N-5 via X1) [listing 2 of 2 here] | > 1380

Species on record: Rattus norvegicus
Assay: Competitive antagonist action against oxytocin contractile action in rat uterus(in vitro)
Assay type: functional
Conditions: read-out: pA2 (converted)
Procedure, shortened: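 Isolated uteri from rats in natural estrus, incubated in Van Dyke-Hastings solution with 0.5 mM Mg²⁺. Isometric contractions to synthetic OT recorded by force transducer; response quantified by integrating area under peaks. pA₂ determined by Schild method; at least four separate assays per antagonist.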

Structure (SMILES) | Kb [nM]
CC[C@H](C)[C@@H]1NC(=O)[C@@H](Cc2c[nH]c3ccccc23)NC(=O)CC2(CCCCC2)SSC[C@@H](C(=O)N2CCC[C@H]2C(=O)N[C@@H](CCCN=C(N)N)C(=O)NCC(N)=O)NC(=O)[C@H](CC(N)=O)NC(=O)[C@H]([C@@H](C)O)NC1=O [listing 2 of 2 here] | 33.1
CC[C@H](C)[C@@H]1NC(=O)[C@@H](Cc2c[nH]c3ccccc23)NC(=O)CC2(CCCCC2)SSC[C@@H](C(=O)N2CCC[C@H]2C(=O)N[C@@H](CCCN=C(N)N)C(=O)NCC(N)=O)NC(=O)[C@H](CC(N)=O)NC(=O)[C@H](C(C)C)NC1=O [listing 2 of 2 here] | 26.3
CC[C@H](C)[C@@H]1NC(=O)[C@H](Cc2ccccc2)NC(=O)[C@@H](Cc2c[nH]c3ccccc23)NC(=O)CC2(CCCCC2)SSC[C@@H](C(=O)N2CC=C[C@H]2C(=O)N[C@@H](CCCN=C(N)N)C(=O)NCC(N)=O)NC(=O)[C@H](CC(N)=O)NC1=O [listing 2 of 2 here] | 38
CC[C@H](C)[C@@H]1NC(=O)[C@H]([C@@H](C)CC)NC(=O)[C@@H](Cc2c[nH]c3ccccc23)NC(=O)CC2(CCCCC2)SSC[C@@H](C(=O)N2CCC[C@H]2C(=O)N[C@@H](CCCN=C(N)N)C(=O)NCC(N)=O)NC(=O)[C@H](CC(N)=O)NC1=O [listing 2 of 2 here] | 34.7
CC[C@H](C)[C@@H]1NC(=O)[C@H](Cc2ccc(Cl)cc2)NC(=O)[C@@H](Cc2c[nH]c3ccccc23)NC(=O)CC2(CCCCC2)SSC[C@@H](C(=O)N2CCC[C@H]2C(=O)N[C@@H](CCCN=C(N)N)C(=O)NCC(N)=O)NC(=O)[C@H](CC(N)=O)NC1=O [listing 2 of 2 here] | 36.3
NC(=O)CC[C@@H]1NC(=O)[C@H](Cc2ccccc2)NC(=O)[C@@H](Cc2c[nH]c3ccccc23)NC(=O)CC2(CCCCC2)SSC[C@@H](C(=O)N2CCC[C@H]2C(=O)N[C@@H](CCCN=C(N)N)C(=O)NCC(N)=O)NC(=O)[C@H](CC(N)=O)NC1=O [listing 2 of 2 here] | 26.3
CCNC(=O)CNC(=O)[C@H](CCCN=C(N)N)NC(=O)[C@@H]1CCCN1C(=O)[C@@H]1CSSC2(CCCCC2)CC(=O)N[C@H](Cc2c[nH]c3ccccc23)C(=O)N[C@@H](Cc2ccccc2)C(=O)N[C@@H](CCC(N)=O)C(=O)N[C@@H](CC(N)=O)C(=O)N1 [listing 2 of 2 here] | 32.4
CC[C@H](C)[C@@H]1NC(=O)[C@H](Cc2ccccc2)NC(=O)[C@@H](Cc2c[nH]c3ccccc23)NC(=O)CC2(CCCCC2)SSC[C@@H](C(=O)N2CCC[C@H]2C(=O)N[C@@H](CCCN=C(N)N)C(=O)NCC(N)=O)NC(=O)[C@H](CC(N)=O)NC1=O [listing 2 of 2 here] | 30.9
CC[C@H](C)[C@@H]1NC(=O)[C@H](Cc2ccccc2)NC(=O)[C@@H](Cc2ccccc2)NC(=O)CC2(CCCCC2)SSC[C@@H](C(=O)N2CCC[C@H]2C(=O)N[C@@H](CCCN=C(N)N)C(=O)NCC(N)=O)NC(=O)[C@H](CC(N)=O)NC1=O ([dF]FINCPRG-NH2; linker N-5 via X1) [listing 2 of 2 here] | 44.7
